# Test results published in article PMC8740777 (The FASEB Journal, 2022).
# What was measured:
# Human primary astrocytes [1] = assay: cAMP AlphaScreen assay, functional antagonism; assay type: cell-based; conditions: 10 µM, 18 h pretreatment
# Procedure, shortened: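 Astrocytes were pretreated 18 h with 10 µM test compound, then resuspended in HBSS with 0.5 mM IBMX, 5 mM HEPES and 0.1% BSA at 5000 cells/well. Cells were stimulated with S1P plus 10 µM forskolin for 30 min at room temperature. cAMP was read by AlphaScreen after 1 h dark incubation with donor beads in lysis buffer. Data were baseline-corrected, normalized to S1P response and fitted with three-parameter curves. Mean ± SD, n = 3–4.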
# Human primary astrocytes [2] = assay: Ca2+ mobilization assay, functional antagonism; assay type: cell-based; conditions: 18 h pretreatment, Fig. 2B,C
# Procedure, shortened: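 Astrocytes were pretreated overnight (18 h) with 1 or 10 µM test compound, then loaded with calcium dye for 1 h without compound before S1P stimulation, with Ca2+ mobilization recorded. Inhibition was assessed against 10 µM S1P. Mean ± SD, n = 4, pooled from three independent experiments.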
# Human primary astrocytes [3] = assay: cAMP AlphaScreen assay, Gαi-coupled agonist mode; assay type: cell-based; conditions: Fig. 2D, 10 µM FSK
# Procedure, shortened: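 Primary human astrocytes suspended in HBSS with 0.5 mM IBMX, 5 mM HEPES and 0.1% BSA, 5000 cells/well. Compound added with 10 µM forskolin (final), 30 min at room temperature. Lysis buffer (pH 7.4) carried biotin-cAMP/donor beads, then 1 h dark. AlphaScreen read: excitation 680 nm, emission 570 nm. Baseline-corrected, normalized to S1P, three-parameter curve fit. Mean ± SD, n = 3–5 over three experiments.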
# Human primary astrocytes [4] = assay: Ca2+ mobilization assay, agonistic application; assay type: cell-based; conditions: for effect on intracellular Ca2+ mobilization as agonist: Fig. 2A, agonistic application
# Procedure, shortened: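 Human primary astrocytes were plated at 10 000 cells/well in 384-well plates (day 0), switched to FreeStyle 293 expression medium on day 1 for 18 h, then loaded with FLIPR Calcium 4 dye for 1 h […]. Intracellular Ca2+ was monitored kinetically across a concentration series up to 30 µM, and logEC50 was taken from concentration-response curves.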
# S1P5 = S1P5 (Homo sapiens, UniProt Q9H228); assay: S1PR internalization assay, short-term; assay type: cell-based; conditions: 1 µM, 1 h, FCM, normalized to vehicle
# Procedure, shortened: (§1)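 C6 glioblastoma cells stably expressing an HA-tagged human S1P receptor subtype, grown in high-glucose DMEM with 10% FBS and penicillin–streptomycin. Test compound or S1P (1 µM) applied for 1 h. Surface receptor stained with anti-HA (clone 3F10), then PE anti-rat IgG, and read by flow cytometry. Vector-transfected C6 cells served as negative control. Levels normalized to vehicle; n = 4 from two independent experiments.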
# Human primary astrocytes [5] = assay: Single-cell RNA-seq of cytokine-stimulated astrocytes; assay type: cell-based; conditions: 1 µM; for number of DEGs, cytokines + ponesimod vs cytokines: total
# Procedure, shortened: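 Primary human astrocytes (500 000 cells per 6 cm dish) received a cytokine mix (TNF-α, IFN-γ, IL-17, IL-1β, IL-6; 25 ng/ml each) ± 1 µM test compound for 24 or 48 h. 10x Chromium 3′ v3 capture targeted 10 000 cells, with NovaSeq sequencing and GRCh38 alignment. Data were normalized by regularized negative binomial regression and SNN-clustered. MAST DEGs: FDR p < .05, log2FC > 1.1. A fibroblast/pericyte cluster was excluded.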
# S1P4 = biological target: T1, S1P4 (Homo sapiens, UniProt O95977); assay: S1PR internalization assay, short-term; assay type: cell-based; conditions: 1 µM, 1 h, FCM, normalized to vehicle
# T1 sequence (O95977 1-384): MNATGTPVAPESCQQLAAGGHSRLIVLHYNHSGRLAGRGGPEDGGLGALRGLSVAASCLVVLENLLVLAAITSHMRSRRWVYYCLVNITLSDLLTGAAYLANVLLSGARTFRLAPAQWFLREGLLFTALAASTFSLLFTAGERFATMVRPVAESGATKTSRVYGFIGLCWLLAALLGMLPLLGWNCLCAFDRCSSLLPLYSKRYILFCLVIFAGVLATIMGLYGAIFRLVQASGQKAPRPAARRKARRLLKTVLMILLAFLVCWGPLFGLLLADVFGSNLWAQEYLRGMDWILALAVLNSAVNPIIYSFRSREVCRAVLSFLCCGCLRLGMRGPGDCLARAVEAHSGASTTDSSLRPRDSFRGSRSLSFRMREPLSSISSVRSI
# Procedure, shortened: as §1
# [6] = biological target: S1P1‐EGFP fusion construct (Homo sapiens, UniProt P21453); assay: S1P1-EGFP internalization imaging in human primary astrocytes; assay type: cell-based; conditions: 1 µM, 1 h
# S1P1 [7] = biological target: T2, S1P1 (Homo sapiens, UniProt P21453); assay: compensated interferometric reader; assay type: binding
# Procedure, shortened: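 Nanovesicles were made by sonicating C6 glioblastoma cells overexpressing HA-tagged human S1P1, with vector-transfected C6 cells as control. Vesicles were incubated 1 h with increasing test compound concentrations. Compensated interferometric reader signal was read against a reference of compound without vesicles. Specific binding was taken as S1P1-vesicle signal minus control-vesicle signal.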
# [8] = test system: cuprizone‐induced demyelination; assay: cuprizone-induced demyelination, preventative paradigm; assay type: in vivo, C57BL/6J mice; conditions: 30 mg/kg b.i.d. oral during 5 weeks 0.2% cuprizone
# Procedure, shortened: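 Male C57BL/6J mice (8 weeks old) received 0.2% cuprizone diet for 5 weeks with concurrent oral test compound, 30 mg/kg suspension in 0.25% methylcellulose/0.05% polysorbate 80, twice daily 8 h apart. Brains were perfusion-fixed in 10% NBF and cryoprotected, then cut into 30 µm coronal sections. Sections were stained with Black Gold II and immunostained for Olig2 and Iba1. Signal was quantified in a constant ROI in the midline corpus callosum or cingulum.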
# S1P1 [9] = conditions: cited from earlier work
# S1P2 = S1P2 (Homo sapiens, UniProt O95136); assay: S1PR internalization assay, short-term; assay type: cell-based; conditions: 1 µM, 1 h, FCM, normalized to vehicle
# Procedure, shortened: as §1
# S1P3 = S1P3 (Homo sapiens, UniProt Q99500); assay: S1PR internalization assay, short-term; assay type: cell-based; conditions: 1 µM, 1 h, FCM, normalized to vehicle
# Procedure, shortened: as §1
# MS fatigue = conditions: OPTIMUM Phase 3 study; cited from earlier work
# S1P1 [10] = biological target: T2, S1P1; assay: S1PR internalization assay, short-term; assay type: cell-based; conditions: 1 µM, 1 h, FCM, normalized to vehicle
# Procedure, shortened: as §1
# [11] = test system: cuprizone‐induced demyelination; assay: cuprizone model, therapeutic paradigm; assay type: in vivo, C57BL/6J mice; conditions: 30 mg/kg
# S1P1 [12] = biological target: T2, S1P1; assay: S1P1 internalization, wash-out experiment in S1P1-C6 cells; assay type: cell-based; conditions: 1 µM for 4 h, 18 h compound-free medium, FCM
# T2 sequence (P21453 whole entry): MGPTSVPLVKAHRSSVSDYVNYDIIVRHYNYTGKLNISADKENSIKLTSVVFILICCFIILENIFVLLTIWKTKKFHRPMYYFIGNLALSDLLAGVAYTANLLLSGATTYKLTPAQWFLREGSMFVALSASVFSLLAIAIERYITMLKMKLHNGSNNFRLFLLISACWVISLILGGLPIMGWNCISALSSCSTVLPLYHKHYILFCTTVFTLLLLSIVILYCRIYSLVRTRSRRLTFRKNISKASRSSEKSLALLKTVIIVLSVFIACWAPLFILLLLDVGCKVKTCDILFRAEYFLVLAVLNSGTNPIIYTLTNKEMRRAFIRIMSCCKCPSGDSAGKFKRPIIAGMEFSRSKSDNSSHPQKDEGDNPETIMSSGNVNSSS
# S1P2, sequence (O95136 whole entry): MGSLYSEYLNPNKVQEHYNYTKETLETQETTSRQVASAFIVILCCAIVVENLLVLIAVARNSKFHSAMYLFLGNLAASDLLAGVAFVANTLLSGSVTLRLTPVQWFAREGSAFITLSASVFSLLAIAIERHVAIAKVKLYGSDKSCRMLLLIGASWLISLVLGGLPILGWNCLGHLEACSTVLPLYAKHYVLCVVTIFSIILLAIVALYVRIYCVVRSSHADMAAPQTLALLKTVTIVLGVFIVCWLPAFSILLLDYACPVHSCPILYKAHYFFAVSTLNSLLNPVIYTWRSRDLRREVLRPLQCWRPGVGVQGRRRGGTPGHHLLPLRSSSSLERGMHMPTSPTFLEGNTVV
# S1P3, sequence (Q99500 whole entry): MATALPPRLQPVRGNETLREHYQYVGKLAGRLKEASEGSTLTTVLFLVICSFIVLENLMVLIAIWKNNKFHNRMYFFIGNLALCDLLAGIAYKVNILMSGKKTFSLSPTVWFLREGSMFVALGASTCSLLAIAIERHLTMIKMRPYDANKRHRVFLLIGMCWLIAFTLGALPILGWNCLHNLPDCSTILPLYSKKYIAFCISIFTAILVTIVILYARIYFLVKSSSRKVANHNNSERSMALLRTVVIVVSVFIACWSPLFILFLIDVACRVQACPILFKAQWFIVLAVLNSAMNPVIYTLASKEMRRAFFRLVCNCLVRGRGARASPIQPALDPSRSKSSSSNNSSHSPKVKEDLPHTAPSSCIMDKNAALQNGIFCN
# S1P5, sequence (Q9H228 whole entry): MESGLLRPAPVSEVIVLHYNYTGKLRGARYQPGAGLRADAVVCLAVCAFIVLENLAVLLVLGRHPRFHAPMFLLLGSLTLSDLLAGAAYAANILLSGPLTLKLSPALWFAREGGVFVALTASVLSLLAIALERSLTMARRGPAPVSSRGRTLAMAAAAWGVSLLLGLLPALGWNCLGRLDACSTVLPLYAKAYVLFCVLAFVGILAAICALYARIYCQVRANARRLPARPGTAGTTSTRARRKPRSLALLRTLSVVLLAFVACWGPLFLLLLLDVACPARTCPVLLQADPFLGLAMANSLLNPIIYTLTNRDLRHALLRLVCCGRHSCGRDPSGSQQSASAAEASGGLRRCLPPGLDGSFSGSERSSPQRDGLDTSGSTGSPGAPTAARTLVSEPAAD
# S1P1‐EGFP fusion construct, sequence (P21453 whole entry, the tested form may be a part): as the sequence (P21453 whole entry) above
smiles,measurement,setting,value
"CCCCCCCCc1ccc(CC[C@](N)(CO)COP(=O)(O)O)cc1 [Fingolimod-P, fingolimod phosphate]",effect on S1P-induced cAMP inhibition (functional antagonism),Human primary astrocytes [1],right shift of cAMP‐inhibitory curves
same,inhibition of S1P-induced Ca2+ mobilization (functional antagonism),Human primary astrocytes [2],minor
same,effect on inhibiting cAMP production as agonists,Human primary astrocytes [3],Neither ponesimod nor fingolimod‐P showed any effect
same,effect on intracellular Ca2+ mobilization as agonist,Human primary astrocytes [4],"none of the S1PR modulators (ponesimod, siponimod, ozanimod, or fingolimod‐P) affected intracellular Ca^2+ mobilization"
CC(C)Oc1ccc(-c2nc(-c3cccc4c3CC[C@@H]4NCCO)no2)cc1C#N [Ozanimod],inhibition of S1P-induced Ca2+ mobilization (functional antagonism),Human primary astrocytes [2],blocked S1P‐induced Ca^2+ mobilization in a concentration‐dependent manner
same,effect on intracellular Ca2+ mobilization as agonist,Human primary astrocytes [4],"none of the S1PR modulators (ponesimod, siponimod, ozanimod, or fingolimod‐P) affected intracellular Ca^2+ mobilization"
CCC/N=C1\S/C(=C\c2ccc(OC[C@H](O)CO)c(Cl)c2)C(=O)N1c1ccccc1C [Ponesimod],cell surface expression of S1P5,S1P5,remained unchanged
same,common DEGs: upregulated by cytokines and downregulated by ponesimod,Human primary astrocytes [5]; 24 and 48 h,2432 DEGs
same,"number of downregulated DEGs, cytokines + ponesimod vs cytokines",Human primary astrocytes [5]; 24 h,4031
same,"number of upregulated DEGs, cytokines + ponesimod vs cytokines",Human primary astrocytes [5]; 24 h,34
same,"number of DEGs, cytokines + ponesimod vs cytokines",Human primary astrocytes [5]; 24 h,4065 DEGs
same,"number of downregulated DEGs, cytokines + ponesimod vs cytokines",Human primary astrocytes [5]; 48 h,822
same,"number of upregulated DEGs, cytokines + ponesimod vs cytokines",Human primary astrocytes [5]; 48 h,130
same,"cellular distribution on UMAP, ponesimod alone","Human primary astrocytes [5]; 48 h, no cytokines",highly overlapping cellular distribution as compared to controls
same,"number of DEGs, cytokines + ponesimod vs cytokines",Human primary astrocytes [5]; 48 h,952 DEGs
same,"expression of S1PR1, S1PR2 and S1PR3",Human primary astrocytes [5]; cytokine-enhanced expression,suppressed
same,FOS expression,Human primary astrocytes [5]; cytokine-stimulated astrocytes,significantly inhibited FOS expression
same,metallothionein (MT) gene expression in Cluster 8,Human primary astrocytes [5]; cytokine-stimulated astrocytes,significantly downregulated
same,"proliferating astrocyte clusters (Clusters 6, 9, and 12)",Human primary astrocytes [5]; cytokine-stimulated astrocytes,blocked decreases in proliferating astrocyte clusters
same,cellular fractions of reactive astrocyte clusters,"Human primary astrocytes [5]; cytokine-stimulated astrocytes, Clusters 3, 8, 10, 11, 15","selectively decreased the cellular fractions of Clusters 8, 10, and 15"
same,cell surface expression of S1P4,S1P4,remained unchanged
same,effect on S1P-induced cAMP inhibition (functional antagonism),Human primary astrocytes [1],effectively blocked S1P‐induced cAMP inhibition
same,S1P1 internalization (S1P1-EGFP imaging),[6],rapid S1P1 internalization
same,Kd,S1P1 [7],2.09 ± 0.27 nM
same,GFAP+ astrocytes in the CC,[8],increased in the CC
same,GFAP+ astrocytes in the cingulum,[8],tended to decrease in the cingulum
same,Iba1+ microglia in the cingulum,[8],significantly decreased
same,demyelination in the cingulum (black gold II staining),[8],protected mice from demyelination in the cingulum
same,number of Olig2+ oligodendrocytes in CC and cingulum,[8],increased
same,selectivity for S1P1 as compared to other S1PRs,S1P1 [9],> 10 fold
same,cell surface expression of S1P2,S1P2,remained unchanged
same,cell surface expression of S1P3,S1P3,remained unchanged
same,inhibition of S1P-induced Ca2+ mobilization (functional antagonism),Human primary astrocytes [2],blocked S1P‐induced Ca^2+ mobilization in a concentration‐dependent manner
same,"MS fatigue, secondary endpoint",MS fatigue,achieved a novel secondary endpoint of reduced MS fatigue
same,effect on inhibiting cAMP production as agonists,Human primary astrocytes [3],Neither ponesimod nor fingolimod‐P showed any effect
same,cell surface expression of S1P1,S1P1 [10],only reduced the cell surface expression of S1P1
same,remyelination after cuprizone diet cessation,[11]; prolonged treatment (3 weeks),significantly enhanced remyelination in the cingulum
same,remyelination after cuprizone diet cessation,[11]; short-term treatment (1 week),did not show any beneficial effects
same,cell surface expression of S1P1 after wash-out,S1P1 [12],reduced cell surface expression of S1P1 for a sustained period of time
same,Ca2+ signal at highest concentration,"Human primary astrocytes [4]; 30 µM, Figure S1",induced a Ca^2+ signal only at the highest concentration
same,effect on intracellular Ca2+ mobilization as agonist,Human primary astrocytes [4],"none of the S1PR modulators (ponesimod, siponimod, ozanimod, or fingolimod‐P) affected intracellular Ca^2+ mobilization"
"CCCCCCCCCCCCC/C=C/[C@@H](O)[C@@H](N)COP(=O)(O)O [S1P, Sphingosine 1‐phosphate]",cell surface expression of S1P5,S1P5,significantly reduced cell surface expression
same,cell surface expression of S1P4,S1P4,relatively less responsive
same,cell surface expression of S1P2,S1P2,significantly reduced cell surface expression
same,cell surface expression of S1P3,S1P3,significantly reduced cell surface expression
same,cell surface expression of S1P1,S1P1 [10],significantly reduced cell surface expression
same,cell surface expression of S1P1 after wash-out,S1P1 [12],recycled to the cell surface
same,EC50,"Human primary astrocytes [4]; Homo sapiens, Astrocyte, read-out: logEC50, intracellular Ca2+ response (converted)",93.1 nM
CCc1cc(/C(C)=N/OCc2ccc(C3CCCCC3)c(C(F)(F)F)c2)ccc1CN1CC(C(=O)O)C1 [Siponimod],Kd,S1P1 [7],0.8 ± 0.97 nM
same,inhibition of S1P-induced Ca2+ mobilization (functional antagonism),Human primary astrocytes [2],minor
same,effect on intracellular Ca2+ mobilization as agonist,Human primary astrocytes [4],"none of the S1PR modulators (ponesimod, siponimod, ozanimod, or fingolimod‐P) affected intracellular Ca^2+ mobilization"
